Measured values from different studies.
Compare with care: the assays were run in different laboratories.
Effect on: enzyme activity
Mode: inhibitor
ABL1: Tyrosine-protein kinase ABL1 (ABL1, Homo sapiens, UniProt P00519)
ABL1 Y253F: Tyrosine-protein kinase ABL1 (ABL1, Homo sapiens, UniProt P00519, Y253F)
ABL1 T315I: Tyrosine-protein kinase ABL1 (ABL1, Homo sapiens, UniProt P00519, T315I)

CNc1cccc2cc(C(=O)Nc3ccc(C(=O)O)cc3)c(=O)[nH]c12
inhibition (ABL1; 10 µM): 1.8%

COc1cc2ncnc(Nc3ccc(Oc4ccccc4)c(C)c3C)c2cc1OC
inhibition (ABL1 Y253F; 1 µM): 2%

CNC(=O)c1cc2c(Oc3ccc(NC(=O)C4(C(=O)Nc5ccc(F)cc5)CC4)cc3)ccnc2cc1OC
inhibition (ABL1 Y253F; radiometric; 1 µM): 78%

CC/C(=N\NC(=O)NCc1cccc(O)c1)c1ccc(O)c(C)c1O
inhibition (ABL1 T315I; 0.1 µM): -1.5%

CS(=O)(=O)Nc1cccc(-c2csc(NC(=O)CSc3nc4nccnc4c(=O)n3CCc3ccccc3)n2)c1
inhibition (ABL1; 10 µM): 2%

CN(C)C1CCN(CC#Cc2nn(C3CCCC3)c3nc(NCc4ccccc4)ncc23)C1 (stereo not drawn)
inhibition (ABL1; FRET; 10 µM): 31%

O=C(CSc1nc2nccnc2c(=O)n1CCc1ccccc1)Nc1nccs1
inhibition (ABL1 T315I; 10 µM): 2%

COc1cc2ncnc(Nc3ccc(Oc4ccccc4)cc3C)c2cc1OC
inhibition (ABL1 T315I; 1 µM): 5%

COc1cc(-c2cc(-c3ccc(N4CCNCC4)cc3)cnc2N)cc(OC)c1OC
inhibition (Tyrosine-protein kinase ABL1 (ABL1, Homo sapiens, UniProt P00519, Q252H); 1 µM): 96%
